Legend:
[1] = target: 11-beta-hydroxysteroid dehydrogenase 1 (Homo sapiens) (UniProt P28845); experiment: Inhibition of human 11beta-HSD1 expressed in HEK293 cells at 10 uM by scintillation proximity assay; type: cell-based
In short: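 Cell-based scintillation proximity assay in HEK293 cells stably transfected with full-length human hsd11b1, grown in DMEM. Compounds were added at 1% final DMSO with 20 nM tritiated cortisone (final), 2 h at 37 °C. Medium was mixed with anti-mouse YSi SPA beads and anti-cortisol antibody in Tris-HCl pH 7.0 buffer, 2 h at room temperature. Inhibition was calculated against an uninhibited control.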

Rattus norvegicus [2] = experiment: Antidiabetic effect in streptozo-nicotinamide rat model of diabetes assessed as change in blood glucose level at 100 mg/kg, po after 5 hrs relative to control; type: functional
In short: (§1)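 Type 2 diabetes was induced in overnight-fasted rats with i.p. streptozotocin 65 mg/kg, given 15 min after i.p. nicotinamide 110 mg/kg. Rats with glucose above 250 mg/dL at 72 h were used, n = 5 per group. Compounds were suspended in 1% Tween 80 and given orally. Controls received vehicle; glibenclamide 5 mg/kg was the reference. Caudal-vein glucose was read by glucose-oxidase glucometer at 0, 1, 3, 5 and 7 h.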

Rattus norvegicus [3] = experiment: Antidiabetic effect in streptozo-nicotinamide rat model of diabetes assessed as change in blood glucose level at 100 mg/kg, po after 7 hrs relative to control; type: functional; in short: as §1
Rattus norvegicus [4] = experiment: Antidiabetic effect in streptozo-nicotinamide rat model of diabetes assessed as change in blood glucose level at 100 mg/kg, po after 1 hr relative to control; type: functional; in short: as §1
Rattus norvegicus [5] = experiment: Antidiabetic effect in streptozo-nicotinamide rat model of diabetes assessed as change in blood glucose level at 100 mg/kg, po after 3 hrs relative to control; type: functional; in short: as §1

Sequence of 11-beta-hydroxysteroid dehydrogenase 1 (Homo sapiens) (P28845 whole entry, looked up): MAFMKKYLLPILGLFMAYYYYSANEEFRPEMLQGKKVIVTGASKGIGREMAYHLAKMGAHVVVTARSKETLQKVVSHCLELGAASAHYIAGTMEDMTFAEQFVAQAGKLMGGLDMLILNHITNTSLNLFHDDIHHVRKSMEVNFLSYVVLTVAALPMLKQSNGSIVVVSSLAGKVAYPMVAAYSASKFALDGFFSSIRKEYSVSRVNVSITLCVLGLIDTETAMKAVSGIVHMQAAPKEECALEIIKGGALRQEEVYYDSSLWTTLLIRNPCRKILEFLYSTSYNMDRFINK

CCOc1ccc2nc(NS(=O)(=O)c3ccc(C)cc3)sc2c1
inhibition [1]: 16.4%

CC(=O)Nc1ccc(S(=O)(=O)Nc2nc3ccc([N+](=O)[O-])cc3s2)cc1
Activity (Rattus norvegicus [2]): 4%
Activity (Rattus norvegicus [3]): 30%
Activity (Rattus norvegicus [4]): 37.2%
Activity (Rattus norvegicus [5]): 11.8%
inhibition [1]: 7.69%

Cc1ccc2nc(NS(=O)(=O)c3ccc(Cl)cc3)sc2c1
Activity (Rattus norvegicus [2]): 12.2%
Activity (Rattus norvegicus [3]): 21.4%
Activity (Rattus norvegicus [4]): 34%
Activity (Rattus norvegicus [5]): 36.1%
inhibition [1]: 27.2%

COc1ccc(Cl)cc1C(=O)NCCc1ccc(S(=O)(=O)NC(=O)NC2CCCCC2)cc1 [GLYBURIDE]
Activity (Rattus norvegicus [2]): 51.5%
Activity (Rattus norvegicus [3]): 55.4%
Activity (Rattus norvegicus [4]): 78%
Activity (Rattus norvegicus [5]): 32.6%

COc1ccc(S(=O)(=O)Nc2nc3ccc([N+](=O)[O-])cc3s2)cc1
Activity (Rattus norvegicus [2]): 19.1%
Activity (Rattus norvegicus [3]): 29%
Activity (Rattus norvegicus [4]): 77.1%
Activity (Rattus norvegicus [5]): 49%
inhibition [1]: 25.6%

COc1ccc2nc(NS(=O)(=O)c3ccc([N+](=O)[O-])cc3)sc2c1
Activity (Rattus norvegicus [2]): 18.1%
Activity (Rattus norvegicus [3]): 27.8%
Activity (Rattus norvegicus [4]): 69.7%
Activity (Rattus norvegicus [5]): 42.5%
inhibition [1]: 53.3%

CCOc1ccc2nc(NS(=O)(=O)c3ccc([N+](=O)[O-])cc3)sc2c1
inhibition [1]: 15.5%

Cc1ccc2nc(NS(=O)(=O)c3ccc([N+](=O)[O-])cc3)sc2c1
inhibition [1]: 11.1%

COc1ccc2nc(NS(=O)(=O)c3ccccc3)sc2c1
Activity (Rattus norvegicus [2]): 31.5%
Activity (Rattus norvegicus [3]): 53.2%
Activity (Rattus norvegicus [4]): 78.1%
Activity (Rattus norvegicus [5]): 62.9%
inhibition [1]: 37.6%

— ChEMBL document CHEMBL1145630, “Antidiabetic activity of N-(6-substituted-1,3-benzothiazol-2-yl)benzenesulfonamides” (2008)
